Measurements of several laboratories.
Compare with care: the assays were run in different laboratories.
Target: Casein kinase I isoform delta (CSNK1D, Homo sapiens, UniProt P48730)

Compound | effect on | method | concentration | remaining binding
CC1CCCN1c1nccc(-c2cnn3ncccc23)n1 (stereo not drawn) | binding |  | 1 µM | 100%
CCN1CCN(Cc2ccc(C(=O)Nc3ccc(C)c(Oc4ccc5c(c4)CC(=O)N5)c3)cc2C(F)(F)F)CC1 | binding | competition with immobilised ligand | 1 µM | 88%
C[C@H]1CCN(c2nccc(-c3cnn4ncccc34)n2)C1 | binding |  | 1 µM | 71%
C=CC(=O)N1CCC(C(=O)NCC(=O)N2CCN(c3nc(-c4cnc(N)nc4C(F)F)nc(N4CCOCC4)n3)CC2)CC1 | binding | competition with immobilised ligand | 1 µM | 100%
CC(C)(C)c1ccc(-c2nc(CBr)nn2-c2cccc(O)c2)cc1 | cell-free assay | competition with immobilised ligand | 10 µM | 82%
O=C(Nc1c[nH]nc1C(=O)NC1CCNCC1)c1cc(F)cc(F)c1 | binding | competition with immobilised ligand | 1 µM | 95%
N[C@@H]1CCN(c2nccc(-c3cnn4ncccc34)n2)C1 | binding |  | 1 µM | 14%
O=C(c1ccc(Nc2ncc(Cl)c(-c3cc4ccccc4s3)n2)cc1)N1CCC(N2CCCC2)CC1 | binding | competition with immobilised ligand | 1 µM | 100%
COc1ccc2c(c1)O[C@H](c1ccc(OC)c(OC)c1)C[C@@H]2NC(=O)C1(c2ccc3c(c2)OC(F)(F)O3)CC1 | cell-free assay | competition with immobilised ligand | 1 µM | 92%
Cc1cnc(Nc2ccc(C(=O)N3CCC(N4CCCC4)CC3)cc2)nc1-c1cc2ccccc2s1 | binding | competition with immobilised ligand | 1 µM | 100%
CN(C)CC#Cc1ccc(OCCCc2sc(N3CCc4cccc(C(=O)Nc5nc6ccccc6s5)c4C3)nc2C(=O)O)c(F)c1 | cell-free assay | competition with immobilised ligand | 1 µM | 95%
CN(c1nccc(-c2cnn3ncccc23)n1)C1CC1 | binding |  | 1 µM | 100%
COc1cnc(Nc2cccc(S(N)(=O)=O)c2)nc1N1CCN(c2ccccc2)C(=O)C1 | binding | competition with immobilised ligand | 1 µM | 98%
Cc1cnn2ncc(-c3ccnc(N(C)C)n3)c2c1 | binding |  | 1 µM | 69%
CC(=O)C1=C(C)N(c2cccc(C(F)(F)F)c2)C(=O)N[C@@H]1c1ccc(C#N)nc1 | cell-free assay | competition with immobilised ligand | 1 µM | 100%
FC(F)(F)Oc1cccc(-c2cnc3ccc(-c4ccncc4)nn23)c1 | cell-free assay | competition with immobilised ligand | 5 µM | 56%
CN(C(=O)c1ccccc1)c1cc(N(C)c2ccc3c(c2)CCc2ccc(C(=O)NCCN4CCOCC4)cc2C3=O)ccc1F | cell-free assay | competition with immobilised ligand | 1 µM | 100%
COc1ncc2cc3ccccc3nc2c1C#N | cell-free assay | competition with immobilised ligand | 5 µM | 93%
O=C(Nc1cccnn1)N1CCC(=Cc2cccc(Oc3ccc(C(F)(F)F)cn3)c2)CC1 | cell-free assay | competition with immobilised ligand | 1 µM | 100%
CN(C)c1nccc(-c2cnc3ncccn23)n1 | binding |  | 1 µM | 57%
Cc1cc(C)c(-n2ccn3nc(-c4cccnc4)cc23)cc1NC(=O)c1cc(C#N)cc(S(F)(F)(F)(F)F)c1 | cell-free assay | competition with immobilised ligand | 0.1 µM | 100%
N#Cc1ccccc1CSc1nnc2c(n1)[nH]c1ccccc12 | binding | competition with immobilised ligand | 10 µM | 86%
O=C(NCCCN1CCOCC1)c1ccc(Nc2ncc(Cl)c(-c3ccc(Cl)s3)n2)cc1 | binding | competition with immobilised ligand | 1 µM | 100%
C[C@@H]1CN(c2cc(-c3n[nH]c4ccc(OC5(C)CC5)cc34)ncn2)C[C@H](C)O1 | cell-free assay | competition with immobilised ligand | 0.1 µM | 80%
